Results from different studies.
Compare with care: the assays were run in different laboratories. Converted amounts (≈) assume the structure as drawn.
Effect on: microbial growth

The MIC of Cc1ccc(N=Nc2c(N)nn3c(-c4ccco4)cc(-c4ccc(OCc5ccccc5)cc4)nc23)cc1 is reported as 31.3 µg/mL (≈ 62.5 µM) (Enterobacter cloacae; ATCC23355).
With Cc1cc(Nc2nnc(-c3n[nH]c4ccc(C)cc34)s2)cc([N+](=O)[O-])c1 the MIC was 198 µg/mL (≈ 540 µM) (Serratia marcescens; ATCC8100).
With Nc1nn2c(-c3ccco3)cc(-c3ccc(OCc4ccccc4)cc3)nc2c1N=Nc1ccc(F)cc1 the MIC was 15.6 µg/mL (≈ 30.9 µM) (Enterobacter cloacae; ATCC23355).
Cc1ccc2[nH]nc(-c3nnc(Nc4cc(Cl)cc(Br)c4)s3)c2c1 has an MIC of 250 µg/mL (≈ 595 µM) (Serratia marcescens; ATCC8100).
CCCCCCC#Cc1cncc(-c2nnc(SCc3ccc([N+](=O)[O-])cc3)n2CCCN)c1 gave an MIC of greater than 64 µg/mL (Enterobacter cloacae; broth dilution; DSM30054).
The MIC of CC1(C)S[C@@H]2[C@H](NC(=O)[C@H](N)c3ccc(O)cc3)C(=O)N2[C@H]1C(=O)O is reported as greater than 64 µg/mL (Enterobacter cloacae; broth dilution; ATCC13047).
With CCCCCCC#Cc1cncc(-c2nnc(SCc3cc(C(F)(F)F)cc(C(F)(F)F)c3)n2CCCN)c1 the MIC was greater than 64 µg/mL (Enterobacter cloacae; broth dilution; DSM30054).
C[C@@H](O)[C@H]1C(=O)N2C(C(=O)O)=C(SCCN=CN)C[C@H]12 has an MIC of 2 µg/mL (≈ 6.68 µM) (Enterobacter cloacae; broth dilution; ATCC13047).
COc1ccc(N=Nc2c(N)nn3c(-c4ccco4)cc(-c4ccc(OCc5ccccc5)cc4)nc23)cc1 has an MIC of 7.81 µg/mL (≈ 15.1 µM) (Enterobacter cloacae; ATCC23355).
For CNC(C)C1CCC(N)C(OC2C(N)CC(N)C(OC3OCC(C)(O)C(NC)C3O)C2O)O1 (stereo not shown), the MIC was 4 µg/mL (≈ 8.38 µM) (Enterobacter cloacae; broth dilution; ATCC13047).
The MIC of Cc1ccc2[nH]nc(-c3nnc(Nc4ccc(Cl)c(Br)c4)s3)c2c1 is reported as 270 µg/mL (≈ 641 µM) (Serratia marcescens; ATCC8100).
With Cc1ccc(N=Nc2c(N)nn3c(-c4ccc(Cl)cc4Cl)cc(-c4ccc(OCc5ccccc5)cc4)nc23)cc1 the MIC was 31.3 µg/mL (≈ 54 µM) (Enterobacter cloacae; ATCC23355).
Cc1ccc2[nH]nc(-c3nnc(Nc4ccc(Cl)c(Cl)c4)s3)c2c1 has an MIC of 110 µg/mL (≈ 292 µM) (Serratia marcescens; ATCC8100).
For CCCCCCC#Cc1cncc(-c2nnc(SCc3ccc(Cl)cc3)n2CCCN)c1, the MIC was greater than 64 µg/mL (Enterobacter cloacae; broth dilution; DSM30054).
With C[C@@H](O)[C@H]1C(=O)N2C(C(=O)O)=C(S[C@@H]3CN[C@H](C(=O)N(C)C)C3)[C@H](C)[C@H]12 the MIC was 0.125 µg/mL (≈ 0.326 µM) (Enterobacter cloacae; broth dilution; ATCC13047).
For Cc1ccc2[nH]nc(-c3nnc(Nc4ccc(C)c(C)c4)s3)c2c1, the MIC was 123 µg/mL (≈ 366 µM) (Serratia marcescens; ATCC8100).
